From publication PMC7731903 (Clinical cancer research : an official journal of the …, 2018)
“Also recorded” adds a separate entry of the source.

Key:
Assay type in all cases: in vivo, human
[1] = Vincristine plasma PK in presence; details: for AUC / AUC(0-inf) / clearance / Cmax / half-life: human, plasma, intravenous; for AUC: Geometric mean AUCτ (CV); for AUC(0-inf): Geometric mean AUC∞ (CV); for clearance: Geometric mean CL (CV); for Cmax: Geometric mean Cmax (CV); for half-life: Mean t1/2z (st. dev)
[2] = system: non-GCB DLBCL; experiment: Best response by cell of origin; details: non-GCB-derived disease, 20 patients (MR + MRV)
[3] = system: relapsed/refractory aggressive B-cell lymphoma; experiment: Antitumor activity, investigator-assessed response
[4] = system: GCB DLBCL; experiment: Best response by cell of origin; details: MR + MRV; P = 0.058 vs non-GCB, two-sided Fisher exact test
[5] = Alisertib plasma PK in patients; details: for AUC / Cmax / Tmax: human, plasma, oral; for AUC: Geometric mean AUCτ (CV); for Cmax: Geometric mean Cmax (CV)
How it was run: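 Patients with relapsed/refractory aggressive B-cell NHL took oral test compound twice daily on days 1–7 of 21-day cycles, at 30 to 50 mg b.i.d. Cohorts received it with rituximab 375 mg/m2 i.v. on day 1, with or without vincristine 1.4 mg/m2 (max 2 mg) i.v. on days 1 and 8. Blood was drawn at prespecified times after the morning dose on cycle 1 days 1 and 7. Cmax, tmax and AUCτ were derived by noncompartmental analysis.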

[6] = 30 mg, alisertib 30 mg b.i.d. cohort, C1D1 (alisertib present), n=4
[7] = 30 mg, alisertib 30 mg b.i.d. cohort, C2D1 (alisertib absent), n=3
[8] = 30 mg, alisertib 30 mg b.i.d. cohort, C2D1 (alisertib absent), n=4
[9] = 40 mg, alisertib 40 mg b.i.d. cohort, C2D1 (alisertib absent), n=17
[10] = 40 mg, alisertib 40 mg b.i.d. cohort, C1D1 (alisertib present), n=22
[11] = 40 mg, alisertib 40 mg b.i.d. cohort, C2D1 (alisertib absent), n=16
[12] = 40 mg, alisertib 40 mg b.i.d. cohort, C1D1 (alisertib present), n=25
[13] = 50 mg, alisertib 50 mg b.i.d. cohort, C1D1 (alisertib present), n=3
[14] = 50 mg, alisertib 50 mg b.i.d. cohort, C2D1 (alisertib absent), n=2
[15] = 30 mg, MRV, alisertib 30 mg b.i.d., C1D1, n=4
[16] = 30 mg, MRV, alisertib 30 mg b.i.d., C1D7, n=4
[17] = 40 mg, MRV, alisertib 40 mg b.i.d., C1D7, n=20
[18] = 50 mg, MR, alisertib 50 mg b.i.d., C1D7, n=12
[19] = 50 mg, MRV, alisertib 50 mg b.i.d., C1D1, n=3
[20] = 50 mg, MRV, alisertib 50 mg b.i.d., C1D7, n=2

CC[C@]1(O)C[C@H]2CN(CCc3c([nH]c4ccccc34)[C@@](C(=O)OC)(c3cc4c(cc3OC)N(C=O)[C@H]3[C@@](O)(C(=O)OC)[C@H](OC(C)=O)[C@]5(CC)C=CCN6CC[C@]43[C@@H]65)C2)C1 [vincristine]
Geometric mean ratio of vincristine AUC∞, presence vs absence of alisertib ([1]; MRV RP2D (alisertib 40 mg b.i.d.), 90% CI 82–115, n = 22): 97%
AUC [1, 6]: 69.2 ng·h/mL
AUC ([1]; 30 mg, alisertib 30 mg b.i.d. cohort, C2D1 (alisertib absent), n=2): 60.8 ng·h/mL
AUC(0-inf) [1, 6]: 77 ng·h/mL
AUC(0-inf) [1, 7]: 69 ng·h/mL
clearance [1, 6]: 432 mL/min
clearance [1, 8]: 483 mL/min
Cmax [1, 8]: 98.2 ng/mL
half-life [1, 6]: 20.2 h
half-life [1, 7]: 19.9 h
AUC ([1]; 40 mg, alisertib 40 mg b.i.d. cohort, C1D1 (alisertib present), n=24): 60.1 ng·h/mL
AUC [1, 9]: 67.8 ng·h/mL
AUC(0-inf) [1, 10]: 78 ng·h/mL
AUC(0-inf) [1, 11]: 77 ng·h/mL
clearance [1, 12]: 427 mL/min
clearance [1, 9]: 432 mL/min
Cmax [1, 12]: 82.9 ng/mL
Cmax [1, 9]: 87.3 ng/mL
half-life [1, 10]: 20 h
half-life [1, 11]: 20.2 h
AUC [1, 13]: 98 ng·h/mL
AUC [1, 14]: 68.4 ng·h/mL
AUC(0-inf) [1, 13]: 111 ng·h/mL
clearance [1, 13]: 300 mL/min
Cmax [1, 13]: 149 ng/mL
Cmax [1, 14]: 120 ng/mL
half-life [1, 13]: 25.6 h
Cmax ([1]; vincristine 1.4 mg/m^2 + rituximab, alisertib 30 mg b.i.d. cohort, C1D1 (alisertib present), n=4): 120 ng/mL

COc1cc(Nc2ncc3c(n2)-c2ccc(Cl)cc2C(c2c(F)cccc2OC)=NC3)ccc1C(=O)O [alisertib]
PR as best response ([2]; 3 patients): 15%
CR as best response ([2]; 6 patients): 30%
ORR (CR + PR) ([3]; 37 response-evaluable patients (MR + MRV), n = 14): 38%
CR ([3]; Total MR + MRV, N=37): 7 (19) n (%)
ORR (CR + PR) ([3]; Total MR + MRV, N=37): 14 (38) n (%)
PD ([3]; Total MR + MRV, N=37): 11 (30) n (%)
PR ([3]; Total MR + MRV, N=37): 7 (19) n (%)
Complete responses (CR) ([3]; all patients (MR + MRV)): Seven
Median PFS ([3]; all patients (MR + MRV)): 5.1 months
Partial responses (PRs) ([3]; all patients (MR + MRV)): 7 patients
Median DOR ([3]; patients with a best response of CR, range 9.0–35.7): 14.3 months
Median PFS ([3]; patients with a best response of CR, range 10.1–36.9): 16.4 months
Median DOR ([3]; responding patients (MR + MRV)): 10.2 months
Patients achieving first response by the end of cycle 2 ([3]; responding patients (MR + MRV)): 57%
Objective response in GCB-derived disease [4]: None of the 7 response-evaluable patients; also recorded: no patients with GCB-derived disease (9/29) achieved an objective response
AUC [5, 15]: 5.22 µM·h
AUC [5, 16]: 11.8 µM·h
Cmax [5, 15]: 841 nM
Cmax [5, 16]: 1660 nM
Tmax ([5]; 30 mg, Median Tmax (range), MRV, alisertib 30 mg b.i.d., C1D1, n=4): 3.5 h
Tmax ([5]; 30 mg, Median Tmax (range), MRV, alisertib 30 mg b.i.d., C1D7, n=4): 3.1 h
AUC ([5]; 40 mg, MRV, alisertib 40 mg b.i.d., C1D1, n=22): 7.44 µM·h
AUC [5, 17]: 14.9 µM·h
Cmax ([5]; 40 mg, MRV, alisertib 40 mg b.i.d., C1D1, n=25): 1090 nM
Cmax [5, 17]: 1950 nM
Tmax ([5]; 40 mg, Median Tmax (range), MRV, alisertib 40 mg b.i.d., C1D1, n=25): 3 h
Tmax ([5]; 40 mg, Median Tmax (range), MRV, alisertib 40 mg b.i.d., C1D7, n=20): 3.1 h
AUC ([5]; 50 mg, MR, alisertib 50 mg b.i.d., C1D1, n=12): 8.61 µM·h
AUC [5, 18]: 18.7 µM·h
AUC [5, 19]: 11.2 µM·h
AUC [5, 20]: 31.8 µM·h
Cmax ([5]; 50 mg, MR, alisertib 50 mg b.i.d., C1D1, n=13): 1400 nM
Cmax [5, 18]: 2590 nM
Cmax [5, 19]: 1670 nM
Cmax [5, 20]: 3500 nM
Tmax ([5]; 50 mg, Median Tmax (range), MR, alisertib 50 mg b.i.d., C1D1, n=13): 3 h
Tmax ([5]; 50 mg, Median Tmax (range), MR, alisertib 50 mg b.i.d., C1D7, n=12): 2 h
Tmax ([5]; 50 mg, Median Tmax (range), MRV, alisertib 50 mg b.i.d., C1D1, n=3): 6.1 h
Tmax ([5]; 50 mg, Median Tmax (range), MRV, alisertib 50 mg b.i.d., C1D7, n=2): 2.5 h
Tmax ([5]; tmax after dose, with both MR and MRV): ~3 h
Increase of alisertib exposures with dose ([5]; over the range of 30 to 50 mg b.i.d.): approximately dose-proportional
